Assay [1] deals with T1, Endoplasmic reticulum aminopeptidase 1 (Homo sapiens, UniProt Q9NZ08). Nature of the assay: Inhibition of human recombinant ERAP1 expressed in baculovirus infected Sf9 cells using omniMMP fluorogenic substrate incubated for 5 to 10 mins by fluorescence spectrophotometry analysis.
For assay [2], the target named is T2, Endoplasmic reticulum aminopeptidase 2 (Homo sapiens, UniProt Q6P179). Nature of the assay: Competitive inhibition of human recombinant ERAP2 expressed in baculovirus infected sf9 cells using R-AMC as substrate incubated for 5 to 10 mins by Michaelis-Menten analysis.
T2 sequence (Q6P179 whole entry): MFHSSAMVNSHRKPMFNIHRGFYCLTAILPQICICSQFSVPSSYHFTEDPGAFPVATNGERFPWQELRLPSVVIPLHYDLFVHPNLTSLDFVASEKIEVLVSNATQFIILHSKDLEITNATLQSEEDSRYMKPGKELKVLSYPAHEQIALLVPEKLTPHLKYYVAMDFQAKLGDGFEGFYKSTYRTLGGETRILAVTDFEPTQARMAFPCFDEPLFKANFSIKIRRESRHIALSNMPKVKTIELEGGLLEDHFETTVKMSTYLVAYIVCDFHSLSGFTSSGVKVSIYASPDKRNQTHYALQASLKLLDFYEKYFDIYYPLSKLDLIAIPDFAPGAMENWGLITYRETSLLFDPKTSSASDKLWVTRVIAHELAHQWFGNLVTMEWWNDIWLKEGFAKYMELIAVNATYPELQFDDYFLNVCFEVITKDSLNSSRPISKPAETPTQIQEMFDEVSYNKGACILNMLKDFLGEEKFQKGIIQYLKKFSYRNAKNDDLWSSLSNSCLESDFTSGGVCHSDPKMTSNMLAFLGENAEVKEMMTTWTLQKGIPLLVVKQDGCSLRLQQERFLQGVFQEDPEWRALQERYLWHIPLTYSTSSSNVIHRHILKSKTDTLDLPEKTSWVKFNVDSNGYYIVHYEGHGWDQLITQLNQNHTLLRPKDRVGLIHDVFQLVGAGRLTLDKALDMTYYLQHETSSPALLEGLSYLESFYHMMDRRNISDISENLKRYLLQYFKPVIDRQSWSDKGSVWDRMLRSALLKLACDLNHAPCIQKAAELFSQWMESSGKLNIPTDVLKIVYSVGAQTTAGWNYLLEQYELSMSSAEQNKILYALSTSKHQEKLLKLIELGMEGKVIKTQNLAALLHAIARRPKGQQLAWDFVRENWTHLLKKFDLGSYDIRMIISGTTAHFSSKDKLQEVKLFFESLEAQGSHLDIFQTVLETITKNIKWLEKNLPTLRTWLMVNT
In assay [3] the target is T1, Endoplasmic reticulum aminopeptidase 1. Nature of the assay: Competitive inhibition of human recombinant ERAP1 expressed in baculovirus infected sf9 cells using L-AMC as substrate incubated for 5 to 10 mins by Michaelis-Menten analysis. An outline of the steps:
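ERAP1 (recombinant, as described previously) at 10 nM with L-AMC as substrate. Michaelis-Menten analysis as previously described. Ki for competitive inhibition derived using a KM for L-AMC of 546 μM.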

The target in assay [4] is T2, Endoplasmic reticulum aminopeptidase 2. Nature of the assay: Inhibition of human recombinant ERAP2 expressed in baculovirus infected Sf9 cells using omniMMP fluorogenic substrate incubated for 5 to 10 mins by fluorescence spectrophotometry analysis.
Assay [5] has as its system Insulin-regulated aminopeptidase (Homo sapiens). Nature of the assay: Inhibition of human recombinant IRAP expressed in baculovirus infected Sf9 cells using omniMMP fluorogenic substrate incubated for 5 to 10 mins by fluorescence spectrophotometry analysis.

The record followed here is ChEMBL document CHEMBL4406907, “Exploration of zinc-binding groups for the design of inhibitors for the oxytocinase subfamily of M1 aminopeptidases” (Bioorg Med Chem, 2019).

The structures appear in SMILES notation.

T1 sequence (Q9NZ08 whole entry): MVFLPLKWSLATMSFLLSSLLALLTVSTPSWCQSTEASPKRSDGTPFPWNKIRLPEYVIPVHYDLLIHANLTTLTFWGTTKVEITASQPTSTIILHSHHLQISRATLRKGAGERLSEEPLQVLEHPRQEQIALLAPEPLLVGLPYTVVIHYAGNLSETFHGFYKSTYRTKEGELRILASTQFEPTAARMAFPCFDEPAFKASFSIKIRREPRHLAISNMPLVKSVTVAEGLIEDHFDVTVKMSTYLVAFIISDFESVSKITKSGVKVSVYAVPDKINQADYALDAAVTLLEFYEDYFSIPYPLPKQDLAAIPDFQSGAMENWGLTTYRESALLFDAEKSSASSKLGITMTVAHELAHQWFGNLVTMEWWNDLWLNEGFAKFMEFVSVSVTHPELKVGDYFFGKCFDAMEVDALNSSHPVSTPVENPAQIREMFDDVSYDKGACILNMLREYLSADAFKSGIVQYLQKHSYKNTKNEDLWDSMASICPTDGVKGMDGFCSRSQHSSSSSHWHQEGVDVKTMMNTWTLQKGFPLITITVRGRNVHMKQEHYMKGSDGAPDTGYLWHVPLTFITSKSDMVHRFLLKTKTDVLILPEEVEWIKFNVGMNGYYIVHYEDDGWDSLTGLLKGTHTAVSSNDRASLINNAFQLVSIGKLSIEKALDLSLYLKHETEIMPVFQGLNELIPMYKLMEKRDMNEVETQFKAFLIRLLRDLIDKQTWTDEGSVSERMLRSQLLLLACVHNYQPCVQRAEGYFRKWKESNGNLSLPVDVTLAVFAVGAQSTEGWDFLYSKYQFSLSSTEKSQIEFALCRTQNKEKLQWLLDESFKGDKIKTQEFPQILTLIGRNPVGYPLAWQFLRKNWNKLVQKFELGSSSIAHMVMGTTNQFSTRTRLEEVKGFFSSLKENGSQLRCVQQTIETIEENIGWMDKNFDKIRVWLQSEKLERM

On to `O=C(Cn1cccc(O)c1=O)NCCc1ccc(-c2ccccc2)cc1`, for which the IC50 (usually the point on the concentration scale where inhibition reaches its midpoint) came to 19.1 µM in assay [1] and 50.3 µM in assay [4]. The figures for the Ki in assay [2] and in assay [3] were 27.4 µM and 17.5 µM, respectively.

`CCCC[C@H](N)C(=O)Nc1cccc(C(=O)N[C@@H](Cc2c[nH]c3ccccc23)C(=O)OCc2ccccc2)c1`: the IC50 is greater than 100 µM in assay [1] and greater than 10 µM in assay [4].

Turning to `CCCC[C@H](N)C(=O)Nc1ccc(C(=O)N[C@@H](Cc2c[nH]c3ccccc23)C(=O)OCc2ccccc2)cc1`, the IC50 was greater than 100 µM in assay [1] and 8.8 µM in assay [4]. Further, the Ki – broadly, the equilibrium dissociation constant of an inhibitor or competing ligand from its target – in assay [2] is 4.8 µM.

For `CCCC[C@H](N)C(=O)Nc1cc(C(=O)N[C@@H](Cc2c[nH]c3ccccc23)C(=O)OCc2ccccc2)ccn1`, the IC50 in assay [1] and in assay [4] was greater than 10 µM throughout.

Regarding `O=C(Cn1cccc(O)c1=O)NCCc1c[nH]c2ccccc12`, in assay [2], the Ki was 17.7 µM. In assay [4], the IC50 was 31.3 µM.

`N[C@@H](CCc1ccccc1)C(=O)NNc1ccc(C(=O)N[C@@H](Cc2c[nH]c3ccccc23)C(=O)OCc2ccccc2)cc1`: the IC50 is 11.9 µM in assay [1] and greater than 10 µM in assay [4]. Besides, in assay [3], the Ki amounted to 4.7 µM.

Take `O=C(Cn1cccc(O)c1=O)N[C@@H](Cc1c[nH]c2ccccc12)C(=O)OCc1ccccc1`: the half-inhibitory concentration (IC50) amounted to 20.2 µM in assay [1] and 10.3 µM in assay [4]. For the same compound, the Ki in assay [2] came to 0.7 µM; in assay [3], 18.5 µM.

In the case of `CC(C)[C@H](NC(=O)Cn1cccc(O)c1=O)C(=O)OCc1ccccc1`, the IC50 turned out to be 48.5 µM in assay [1] and 8.9 µM in assay [4]. The Ki in assay [2] came to 4.9 µM; in assay [3] it was 44 µM.

With `CCCC[C@H](N)C(=O)NNc1cccc(C(=O)N[C@@H](Cc2c[nH]c3ccccc23)C(=O)OCc2ccccc2)c1`, the IC50 in assay [1] is greater than 10 µM; in assay [4], 7.9 µM. Also, the inhibition constant Ki in assay [2] was 4.3 µM.

Turning to `CCCC[C@H](N)C(=O)NNc1ccc(C(=O)N[C@@H](Cc2c[nH]c3ccccc23)C(=O)OCc2ccccc2)cc1`, the IC50 in assay [1] turned out to be 11.9 µM; in assay [4] it was 2.2 µM. Besides, the results for the Ki in assay [2] and in assay [3] were 1.2 µM and 10.9 µM, respectively. Moreover, in assay [5], the inhibition entry was “Dose-dependent effect”.

On to `COc1cccn(CC(=O)NCCc2ccc(-c3ccccc3)cc2)c1=S`, for which the figures for the IC50 in assay [1] and in assay [4] were 25.6 µM and 31.9 µM, respectively. Also, the inhibition constant (Ki) in assay [2] came to 17.4 µM; in assay [3] it was 23.4 µM.
